Measured values reported in ChEMBL document CHEMBL1687749, “Beijing genotype of Mycobacterium tuberculosis is significantly associated with high-level fluoroquinolone resistance in Vietnam” (2009).
Values after ≈ are worked out from the molar mass of the structure shown.

Key:
Type in all cases: functional
[1] = system: Mycobacterium tuberculosis; test: Antimycobacterial activity against fluoroquinolone-resistant Mycobacterium tuberculosis Beijing genotype isolates without carrying multiple mutation and harboring gyrB A90V and T539P mutant genes
[2] = system: Mycobacterium tuberculosis; test: Antimycobacterial activity against fluoroquinolone-resistant Mycobacterium tuberculosis Beijing genotype isolates without carrying multiple mutation and harboring gyrB D500N mutant gene
Method in brief: (§1)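 Ofloxacin MIC was determined on the first 65 FQ-resistant clinical isolates, and 64 regrew on subculture. Resistance was defined by the WHO 1% proportion method on Lowenstein-Jensen medium with ofloxacin at 2 μg/ml. Mutations were assigned by gyrA/gyrB sequencing and Beijing genotype by spoligotyping. The value is the median MIC per mutation, excluding isolates with multiple mutations or sequencing heteropeaks.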

[3] = system: Mycobacterium tuberculosis; test: Antimycobacterial activity against mixture of fluoroquinolone-resistant and sensitive Mycobacterium tuberculosis Beijing genotype isolates carrying heteropeaks upon sequencing at mutation site and harboring gyrB A90V and D500A mutant genes
Method in brief: (§2)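 Ofloxacin MIC was determined on isolates from the first 65 FQ-resistant clinical isolates, screened by the WHO 1% proportion method on Lowenstein-Jensen medium with ofloxacin at 2 μg/ml. Beijing genotype was assigned by spoligotyping.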

[4] = system: Mycobacterium tuberculosis; test: Antimycobacterial activity against mixture of fluoroquinolone-resistant and sensitive Mycobacterium tuberculosis Beijing genotype isolates carrying heteropeaks upon sequencing at mutation site and harboring gyrA A90V mutant gene; method in brief: as §2
[5] = system: Mycobacterium tuberculosis; test: Antimycobacterial activity against mixture of fluoroquinolone-resistant and sensitive Mycobacterium tuberculosis Beijing genotype isolates carrying heteropeaks upon sequencing at mutation site and harboring gyrB D540D mutant gene; method in brief: as §2
[6] = system: Mycobacterium tuberculosis; test: Antimycobacterial activity against mixture of fluoroquinolone-resistant and sensitive Mycobacterium tuberculosis Beijing genotype isolates carrying heteropeaks upon sequencing at mutation site and harboring gyrA D94Y mutant gene; method in brief: as §2
[7] = system: Mycobacterium tuberculosis; test: Antimycobacterial activity against fluoroquinolone-resistant Mycobacterium tuberculosis Beijing genotype isolates without carrying multiple mutation and harboring gyrA D94Y mutant gene; method in brief: as §1
[8] = system: Mycobacterium tuberculosis; test: Antimycobacterial activity against mixture of fluoroquinolone-resistant and sensitive Mycobacterium tuberculosis Beijing genotype isolates carrying heteropeaks upon sequencing at mutation site and harboring gyrA D94G and D94A mutant genes; method in brief: as §2
[9] = system: Mycobacterium tuberculosis; test: Antimycobacterial activity against mixture of fluoroquinolone-resistant and sensitive Mycobacterium tuberculosis Beijing genotype isolates carrying heteropeaks upon sequencing at mutation site and harboring gyrB A90V and T539P mutant genes; method in brief: as §2
[10] = system: Mycobacterium tuberculosis; test: Antimycobacterial activity against mixture of fluoroquinolone-resistant and sensitive Mycobacterium tuberculosis Beijing genotype isolates carrying heteropeaks upon sequencing at mutation site and harboring gyrA G88A mutant gene; method in brief: as §2
[11] = system: Mycobacterium tuberculosis; test: Antimycobacterial activity against fluoroquinolone-resistant Mycobacterium tuberculosis Beijing genotype isolates without carrying multiple mutation and harboring gyrA D94G mutant gene; method in brief: as §1
[12] = system: Mycobacterium tuberculosis; test: Antimycobacterial activity against fluoroquinolone-resistant Mycobacterium tuberculosis Beijing genotype isolates without carrying multiple mutation and harboring gyrA A90V mutant gene; method in brief: as §1
[13] = system: Mycobacterium tuberculosis; test: Antimycobacterial activity against fluoroquinolone-resistant Mycobacterium tuberculosis Beijing genotype isolates without carrying mutation; method in brief: as §1
[14] = system: Mycobacterium tuberculosis; test: Antimycobacterial activity against mixture of fluoroquinolone-resistant and sensitive Mycobacterium tuberculosis Beijing genotype isolates carrying heteropeaks upon sequencing; method in brief: as §2
[15] = system: Mycobacterium tuberculosis; test: Antimycobacterial activity against mixture of fluoroquinolone-resistant and sensitive Mycobacterium tuberculosis Beijing genotype isolates carrying heteropeaks upon sequencing at mutation site and harboring gyrA A90V and D94G mutant genes; method in brief: as §2
[16] = system: Mycobacterium tuberculosis; test: Antimycobacterial activity against fluoroquinolone-resistant Mycobacterium tuberculosis Beijing genotype isolates without carrying multiple mutation and harboring gyrB D540D mutant gene; method in brief: as §1
[17] = system: Mycobacterium tuberculosis; test: Antimycobacterial activity against fluoroquinolone-resistant Mycobacterium tuberculosis Beijing genotype isolates without carrying multiple mutation and harboring gyrA D94A mutant gene; method in brief: as §1
[18] = system: Mycobacterium tuberculosis; test: Antimycobacterial activity against mixture of fluoroquinolone-resistant and sensitive Mycobacterium tuberculosis Beijing genotype isolates carrying heteropeaks upon sequencing at mutation site and harboring gyrA D94N mutant gene; method in brief: as §2
[19] = system: Mycobacterium tuberculosis; test: Antimycobacterial activity against mixture of fluoroquinolone-resistant and sensitive Mycobacterium tuberculosis Beijing genotype isolates carrying heteropeaks upon sequencing at mutation site and harboring gyrA D94A mutant gene; method in brief: as §2
[20] = system: Mycobacterium tuberculosis; test: Antimycobacterial activity against mixture of fluoroquinolone-resistant and sensitive Mycobacterium tuberculosis Beijing genotype isolates carrying heteropeaks upon sequencing at mutation site and harboring gyrA A90V and D94A mutant genes; method in brief: as §2
[21] = system: Mycobacterium tuberculosis; test: Antimycobacterial activity against mixture of fluoroquinolone-resistant and sensitive Mycobacterium tuberculosis Beijing genotype isolates carrying heteropeaks upon sequencing at mutation site and harboring gyrB D500N mutant gene; method in brief: as §2
[22] = system: Mycobacterium tuberculosis; test: Antimycobacterial activity against fluoroquinolone-resistant Mycobacterium tuberculosis Beijing genotype isolates without carrying multiple mutation and harboring gyrA D94N mutant gene; method in brief: as §1
[23] = system: Mycobacterium tuberculosis; test: Antimycobacterial activity against mixture of fluoroquinolone-resistant and sensitive Mycobacterium tuberculosis Beijing genotype isolates carrying heteropeaks upon sequencing at mutation site and harboring gyrA D94G mutant gene; method in brief: as §2

## CC1COc2c(N3CCN(C)CC3)c(F)cc3c(=O)c(C(=O)O)cn1c23 (stereo not drawn) [OFLOXACIN]
[1]
  MIC: >12 µg/mL
[2]
  MIC: >4 µg/mL
[3]
  MIC: 8 µg/mL (≈ 22.1 µM)
[4]
  MIC: 8 µg/mL (≈ 22.1 µM)
[5]
  MIC: 12 µg/mL (≈ 33.2 µM)
[6]
  MIC: >12 µg/mL
[7]
  MIC: 12 µg/mL (≈ 33.2 µM)
[8]
  MIC: 12 µg/mL (≈ 33.2 µM)
[9]
  MIC: >12 µg/mL
[10]
  MIC: 12 µg/mL (≈ 33.2 µM)
[11]
  MIC: 12 µg/mL (≈ 33.2 µM)
[12]
  MIC: 8 µg/mL (≈ 22.1 µM)
[13]
  MIC: 4 µg/mL (≈ 11.1 µM)
[14]
  MIC: 4 µg/mL (≈ 11.1 µM)
[15]
  MIC: 12 µg/mL (≈ 33.2 µM)
[16]
  MIC: 12 µg/mL (≈ 33.2 µM)
[17]
  MIC: 8 µg/mL (≈ 22.1 µM)
[18]
  MIC: 12 µg/mL (≈ 33.2 µM)
[19]
  MIC: 8 µg/mL (≈ 22.1 µM)
[20]
  MIC: 8 µg/mL (≈ 22.1 µM)
[21]
  MIC: 4 µg/mL (≈ 11.1 µM)
[22]
  MIC: 12 µg/mL (≈ 33.2 µM)
[23]
  MIC: 12 µg/mL (≈ 33.2 µM)
